Source: ChEMBL document CHEMBL3621175, “Second generation 2-aminoimidazole based advanced glycation end product inhibitors and breakers” (Bioorg Med Chem Lett, 2015)
Active and inactive are the calls of the source. The rule behind the calls is not given here.

Columns and labels:
[1] = Inhibition of advanced glycation end product formation using BSA and glycolaldehyde at 400 uM by standard fluorescence based assay; assay type: physicochemical
[2] = Inhibition of advanced glycation end product formation using BSA and glycolaldehyde at 40 uM by standard fluorescence based assay; assay type: physicochemical
[3] = Inhibition of advanced glycation end product formation assessed as protection of reactive primary amines by measuring primary amine reduction using BSA and glycolaldehyde by TNBSA assay; assay type: physicochemical; parameters: scale not given: the % may be the effect or the level left
Procedure, shortened: (§1)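 BSA was modified with glycolaldehyde in the presence of 2-AIs. Total primary amines were quantified by TNBSA, independent of fluorescence. Protection appears as preserved free amines relative to GO-modified BSA, with basal free-amine level of BSA before GO/2-AI treatment as reference. DMSO and PBS served as vehicle controls, with aminoguanidine as comparator.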

[4] = Inhibition of advanced glycation end product formation assessed as protection of reactive primary amines by measuring increase in primary amine level at 100 uM incubated for 7 days using BSA and glycolaldehyde by TNBSA assay; assay type: physicochemical; settings: 168 h; procedure, shortened: as §1
[5] = Induction of breaking of pre-formed advanced glycation end product formation using BSA assessed as restoration of glycated -BSA primary amine content after 24 hrs by TNBSA assay
[6] = Induction of breaking of pre-formed carboxymethyl lysine-enriched advanced glycation end product formation using BSA and glyoxylic acid assessed as increase in primary amine content at 400 uM after 24 hrs by TNBSA assay relative to BSA alone
Procedure, shortened: (§2)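 CML-enriched AGE-BSA was pre-formed from 50 mg/mL BSA and 25 mM glyoxylic acid with sodium cyanoborohydride over 48 h, then purified by dialysis. The glycated protein was exposed to 2-AIs for 24 h. Free primary amines were quantified by TNBSA and compared with untreated CML-BSA. DMSO and PBS served as vehicle controls, with aminoguanidine as reference.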

[7] = Induction of breaking of pre-formed carboxymethyl lysine-enriched advanced glycation end product formation using BSA and glyoxylic acid assessed as increase in primary amine content at 400 uM after 24 hrs by TNBSA assay relative to pre-formed CML-enriched AGE; procedure, shortened: as §2
[8] = Induction of breaking of pre-formed carboxymethyl lysine-enriched advanced glycation end product formation using BSA and glyoxylic acid assessed as increase in primary amine content at 400 uM after 24 hrs by TNBSA assay relative to 4,4'-(butane-1,4-diyl)bis(1H-imidazol-2-amine) dihydrochloride
[9] = Inhibition of advanced glycation end product formation assessed as protection of reactive primary amines by measuring increase in primary amine level at 100 uM incubated for 7 days using BSA and glycolaldehyde by TNBSA assay relative to control BSA; assay type: physicochemical; parameters: scale not given: the % may be the effect or the level left; settings: 168 h; procedure, shortened: as §1

Row | SMILES | inhibition (INH) [4] | Activity [6] | Activity [7] | Activity [8] | further results
1 | Nc1nc(CCCCc2c[nH]c(N)n2)c[nH]1 | Active |  |  |  | inhibition (INH) [1]: 44.6%; inhibition (INH) [2]: 5.6%; Activity [3]: 3.6%; Activity [5]: 78.9%
2 | Nc1nc(Cc2ccc(O)cc2)c[nH]1 | Active |  |  |  | 
3 | NCCCc1c[nH]c(N)n1 | Active | 67.5% | 110% | 79.4% | 
4 | NCCCCc1c[nH]c(N)n1 | Active | 52.5% | 97.9% | 64.5% | Activity [9]: 44.6%
5 | Nc1nc(Cc2c[nH]c3ccccc23)c[nH]1 | Active |  |  |  | 
6 | N=C(N)NN |  | inactive | inactive | inactive | 
7 | N=C(N)NCCCc1c[nH]c(N)n1 | Active |  |  |  | 
8 | Nc1nc(Cc2c[nH]cn2)c[nH]1 | Active |  |  |  | 
